The values below come from ChEMBL document CHEMBL3232919, “Imidazol-1-ylethylindazole voltage-gated sodium channel ligands are neuroprotective during optic neuritis in a mouse model of multiple sclerosis” (J Med Chem, 2014).

SMILES strings stand for the structures.

Series [1] in a line: Displacement of [3H]sipatrigine from Wistar rat brain synaptosomes voltage-gated sodium channel by liquid scintillation counting. The format is subcellular. In general terms: Loss of bound radioactivity is the signal in a displacement assay; it reports binding, not function.
The species entered for series [2] is Rattus norvegicus. Description: Neuroprotective activity in oxygen/glucose deprivation-induced Wistar rat hippocampal slice assessed as inhibition of cell death by measuring ATP level at 50 uM. It counts as functional.
Series [3] can be described thus: Metabolic stability in rat liver microsomes assessed as drug turnover at 1 uM at 40 mins by LC-MS/MS analysis. It counts as ADME. As to conditions: read-out: Drug metabolism. The method, boiled down: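 Compound at 1 μM was incubated (n=2) with pooled rat liver microsomes (0.25 mg protein/ml) at 37°C for 0 and 40 min. Reactions were stopped with acetonitrile containing an internal standard, and parent disappearance was measured by LC-MS/MS. Percentage turnover was taken from peak heights relative to the zero-time samples.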
A general note: Liver microsomes are vesicles of endoplasmic reticulum, rich in cytochrome P450 enzymes.

Series [4] is filed under the species Rattus norvegicus. In words: Neuroprotective activity in oxygen/glucose deprivation-induced Wistar rat hippocampal slice assessed as inhibition of cell death by measuring ATP level. The format is functional.

By IC50 is commonly meant the midpoint of a concentration-inhibition curve. Broadly, the inhibition is the relative decrease from the control value, in per cent. Consider `CC(=O)Nc1ccc(C(=O)NCc2noc(-c3c4ccccc4nn3CCn3ccnc3)n2)cc1`, for which the IC50 in series [1] turned out to be 59 µM. Also, the inhibition at 50 µM in the series listed under Rattus norvegicus [2] is -14%. The metabolised at 40 min, 1 µM in series [3] amounted to 45%.

`Cc1ccccc1S(=O)(=O)NCc1noc(-c2nn(CCn3ccnc3)c3ccccc23)n1` yielded an IC50 in series [1] of 4.9 µM. In addition, in the series listed under Rattus norvegicus [2], the inhibition at 50 µM turned out to be 57%.

As for `COc1cccc(C(=O)NCc2noc(-c3c4ccccc4nn3CCn3ccnc3)n2)c1`, the IC50 in series [1] was determined as 5 µM. Also, in the series listed under Rattus norvegicus [2], the inhibition at 50 µM was determined as 63%.

With `NCc1noc(-c2c3ccccc3nn2Cc2ccccn2)n1`, the half-maximal inhibitory concentration (IC50) in series [1] is > 10000 µM. Moreover, the inhibition at 50 µM in the series filed under Rattus norvegicus [2] was 25%.

Consider `COc1cccc(S(=O)(=O)NCc2noc(-c3nn(CCn4ccnc4)c4ccccc34)n2)c1OC`, for which the half-inhibitory concentration (IC50) in series [1] is > 500 µM. Further, the inhibition at 50 µM in the series filed under Rattus norvegicus [2] worked out at 37%.

As to `Cc1oncc1Cn1nc(-c2nc(CNC(=O)c3ccccc3)no2)c2ccccc21`, the IC50 in series [1] was > 2000 µM. Further, in the series filed under Rattus norvegicus [2], the inhibition at 50 µM is 19%.

In series [1], `NCc1noc(-c2c3ccccc3nn2CCn2ccnc2)n1` gave an IC50 of 14 µM. Moreover, the inhibition at 50 µM in the series filed under Rattus norvegicus [2] worked out at 8%. Also, the metabolised at 40 min, 1 µM in series [3] was 57%.

With `COc1ccc(C(=O)NCc2noc(-c3nn(CCn4ccnc4)c4ccccc34)n2)c(OC)c1OC`, in series [1], the IC50 is 5.3 µM. In the series listed under Rattus norvegicus [2], the inhibition at 50 µM was 37%.

In series [1], `CC(C)(C)OC(=O)NCc1noc(-c2nn(-c3ccccn3)c3ccccc23)n1` displayed an IC50 of 74 µM. Also, the inhibition at 50 µM in the series listed under Rattus norvegicus [2] stood at 18%.

Regarding `Cc1cc(C(=O)NCc2noc(-c3c4ccccc4nn3CCn3ccnc3)n2)ccc1[N+](=O)[O-]`, the IC50 in series [1] is 1.7 µM. In the series filed under Rattus norvegicus [2], the inhibition at 50 µM is 43%.

`CC(C)(C)OC(=O)NCc1noc(-c2nn(CCn3ccnc3)c3ccccc23)n1` came in with an IC50 in series [1] of 7.4 µM. Besides, in the series listed under Rattus norvegicus [2], the inhibition at 50 µM stood at 56%.

Turning to `O=S(=O)(NCc1noc(-c2nn(CCn3ccnc3)c3ccccc23)n1)c1ccc(Cl)cc1`, the IC50 in series [1] was 10 µM. Also, in the series listed under Rattus norvegicus [2], the inhibition at 50 µM is 21%.

Consider `NCc1noc(-c2c3ccccc3nn2CCc2cccs2)n1`, for which the IC50 in series [1] came out at 0.6 µM. In addition, in the series listed under Rattus norvegicus [2], the inhibition at 50 µM amounted to 36%.

In the case of `O=C(NCc1noc(-c2c3ccccc3nn2CCn2ccnc2)n1)c1ccc(OC(F)(F)F)cc1`, the IC50 in series [1] turned out to be 0.7 µM. For the same compound, the inhibition at 50 µM in the series listed under Rattus norvegicus [2] amounted to 31%.

Regarding `NCc1noc(-c2nn(-c3ccccn3)c3ccccc23)n1`, in series [1], the IC50 was 32 µM. Moreover, the inhibition at 50 µM in the series filed under Rattus norvegicus [2] was -11%.

In series [1], `CC(C)(C)OC(=O)NCc1noc(-c2c3ccccc3nn2Cc2ccccn2)n1` showed an IC50 of 23 µM. The inhibition at 50 µM in the series listed under Rattus norvegicus [2] was found to be 42%.

In the case of `CC(C)(C)OC(=O)NCc1noc(-c2nn(Cc3ccc(-n4cccn4)cc3)c3ccccc23)n1`, the IC50 in series [1] is 617 µM. Moreover, the inhibition at 50 µM in the series listed under Rattus norvegicus [2] was 20%.

`O=C(NCc1noc(-c2c3ccccc3nn2CCn2ccnc2)n1)c1ccc2ccccc2c1`: the IC50 in series [1] is 0.4 µM. Moreover, the inhibition at 50 µM in the series listed under Rattus norvegicus [2] turned out to be 22%.

Regarding `O=S(=O)(NCc1noc(-c2nn(CCn3ccnc3)c3ccccc23)n1)c1cccc(C(F)(F)F)c1`, the IC50 in series [1] was 2.1 µM. In the series filed under Rattus norvegicus [2], the inhibition at 50 µM is 38%.

As for `CC(C)(C)OC(=O)NCc1noc(-c2c3ccccc3nn2CCn2ccnc2)n1`, the IC50 in series [1] is 15.5 µM. In addition, the inhibition at 50 µM in the series filed under Rattus norvegicus [2] was 35%. For the same compound, the metabolised at 40 min, 1 µM in series [3] stood at 70%.

In series [1], `NCc1noc(-c2nn(Cc3ccc(-n4cccn4)cc3)c3ccccc23)n1` showed an IC50 of 6.2 µM. Further, the inhibition at 50 µM in the series filed under Rattus norvegicus [2] is 26%.

For `COc1cccc(C(=O)NCc2noc(-c3nn(CCn4ccnc4)c4ccccc34)n2)c1OC`, the IC50 in series [1] was determined as 7.1 µM. The inhibition at 50 µM in the series listed under Rattus norvegicus [2] came out at 69%.

The compound `O=S(=O)(NCc1noc(-c2nn(CCn3ccnc3)c3ccccc23)n1)c1ccc(OC(F)(F)F)cc1` returned an IC50 in series [1] of 4.9 µM. Moreover, the inhibition at 50 µM in the series listed under Rattus norvegicus [2] worked out at 0%.

The EC50 is the concentration giving half of the maximal effect. Consider `NCc1noc(-c2nn(Cc3ccccc3)c3ccccc23)n1`, for which the EC50 in the series filed under Rattus norvegicus [4] stood at 35 µM.

The compound `COc1ccc(C(=O)NCc2noc(-c3c4ccccc4nn3CCn3ccnc3)n2)cc1` gave an IC50 in series [1] of 6.2 µM. The inhibition at 50 µM in the series filed under Rattus norvegicus [2] turned out to be 55%.

For the compound `O=C(NCc1noc(-c2nn(CCn3ccnc3)c3ccccc23)n1)c1cccc(OC(F)(F)F)c1`, the IC50 in series [1] was 1.5 µM. The inhibition at 50 µM in the series listed under Rattus norvegicus [2] stood at 37%. Further, the metabolised at 40 min, 1 µM in series [3] amounted to 78%.

In the case of `O=C(NCc1noc(-c2c3ccccc3nn2Cc2ccccn2)n1)c1ccccc1`, the IC50 in series [1] turned out to be 41 µM. The inhibition at 50 µM in the series filed under Rattus norvegicus [2] is 58%.

With `NCc1noc(-c2nn(CCn3ccnc3)c3ccccc23)n1`, the IC50 in series [1] is 148 µM. Besides, the inhibition at 50 µM in the series listed under Rattus norvegicus [2] was -2%.

In series [1], `COc1ccccc1C(=O)NCc1noc(-c2c3ccccc3nn2CCn2ccnc2)n1` registered an IC50 of 7.1 µM. For the same compound, the inhibition at 50 µM in the series listed under Rattus norvegicus [2] turned out to be 54%.

In turn, `Cc1cccc(C(=O)NCc2noc(-c3c4ccccc4nn3CCn3ccnc3)n2)c1` returned an IC50 in series [1] of 2.5 µM. Besides, in the series listed under Rattus norvegicus [2], the inhibition at 50 µM is 41%.

In series [1], `Cc1oncc1Cn1nc(-c2nc(CNC(=O)OC(C)(C)C)no2)c2ccccc21` came in with a 50% inhibitory concentration (IC50) of 339 µM. Further, in the series listed under Rattus norvegicus [2], the inhibition at 50 µM was 39%.

The compound `O=C(NCc1noc(-c2nn(CCn3ccnc3)c3ccccc23)n1)c1cccc2[nH]ccc12` yielded an IC50 in series [1] of 13 µM. Further, the inhibition at 50 µM in the series listed under Rattus norvegicus [2] was determined as 52%.

As to `CC(C)(C)OC(=O)NCc1noc(-c2c3ccccc3nn2CCc2cccs2)n1`, the IC50 in series [1] turned out to be 166 µM. Also, the inhibition at 50 µM in the series listed under Rattus norvegicus [2] came to 1%.

Consider `CC(C)(C)c1ccc(S(=O)(=O)NCc2noc(-c3nn(CCn4ccnc4)c4ccccc34)n2)cc1`, for which the IC50 in series [1] was determined as 4.4 µM. Besides, in the series listed under Rattus norvegicus [2], the inhibition at 50 µM amounted to 16%.

Turning to `O=C(NCc1noc(-c2c3ccccc3nn2CCn2ccnc2)n1)c1ccc(Cl)cc1`, in series [1], the IC50 came out at 2.2 µM. Moreover, the inhibition at 50 µM in the series filed under Rattus norvegicus [2] turned out to be 42%.

For `CC(C)(C)c1ccc(C(=O)NCc2noc(-c3nn(CCn4ccnc4)c4ccccc34)n2)cc1`, in series [1], the IC50 turned out to be 1.2 µM. Also, in the series listed under Rattus norvegicus [2], the inhibition at 50 µM was determined as 40%.

Regarding `O=C(NCc1noc(-c2c3ccccc3nn2CCc2cccs2)n1)c1ccccc1`, the IC50 in series [1] is > 1000 µM. Further, the inhibition at 50 µM in the series filed under Rattus norvegicus [2] was -2%.

For `O=C(NCc1noc(-c2c3ccccc3nn2CCn2ccnc2)n1)c1cccc(F)c1F`, in series [1], the IC50 came to 3.6 µM. In the series listed under Rattus norvegicus [2], the inhibition at 50 µM was 2%.

In series [1], `Cc1oncc1Cn1nc(-c2nc(CN)no2)c2ccccc21` returned an IC50 of 15 µM. Moreover, in the series filed under Rattus norvegicus [2], the inhibition at 50 µM stood at 19%.

In turn, `CC(=O)Nc1ccc(S(=O)(=O)NCc2noc(-c3c4ccccc4nn3CCn3ccnc3)n2)cc1` showed an IC50 in series [1] of 17 µM. Besides, the inhibition at 50 µM in the series filed under Rattus norvegicus [2] turned out to be 25%. Moreover, the metabolised at 40 min, 1 µM in series [3] came to 54%.

In series [1], `CC(C)(C)OC(=O)NCc1noc(-c2nn(Cc3ccc4c(c3)OCO4)c3ccccc23)n1` yielded an IC50 of 6 µM. Moreover, the inhibition at 50 µM in the series filed under Rattus norvegicus [2] is -3%.

`Cc1ccccc1C(=O)NCc1noc(-c2c3ccccc3nn2CCn2ccnc2)n1` registered an IC50 in series [1] of 2.9 µM. The inhibition at 50 µM in the series listed under Rattus norvegicus [2] was determined as 62%.

With `NCc1noc(-c2c3ccccc3nn2Cc2ccccc2)n1`, the inhibition at 50 µM in the series listed under Rattus norvegicus [2] stood at 57%.

`O=C(NCc1noc(-c2c3ccccc3nn2CCn2ccnc2)n1)c1ccc2c(c1)OCO2` returned a half-inhibitory concentration (IC50) in series [1] of 5 µM. For the same compound, the inhibition at 50 µM in the series listed under Rattus norvegicus [2] worked out at 27%.

Consider `NCc1noc(-c2nn(Cc3ccc4c(c3)OCO4)c3ccccc23)n1`, for which the half-maximal inhibitory concentration (IC50) in series [1] amounted to 2.1 µM. Besides, in the series listed under Rattus norvegicus [2], the inhibition at 50 µM is 44%.
